Laboratory results reported in PubChem BioAssay.
Results filed as inconclusive are left out.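 How the source made its calls, unless noted: active means cell viability at or below a set limit in both duplicate runs, the limit being the all-compound median minus 4 SD (cut at about 23% in these data, passing the limit was not always enough); inconclusive means no clear call, values can overlap the other calls; inactive means the rest.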

Experiments:
[1] = OD615 S. cerevisiae growth inhibition, permissive medium, pilot counter-assay, permissive growth control for S. cerevisiae lifespan shortening project (AID 705;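 active means growth inhibition above 25% in both replicates, a cutoff set 3 SD above the mean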); settings: OD615, 24 h, at 10 µM, stronger effect = higher value
Outline: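 Material: engineered DeaD yeast; Compound: one dose 10 µM, DMSO 0.25% final; Detection: absorbance (optical density) at 615 nm; Buffer or medium: permissive raffinose/galactose medium; Timing: 24 h exposure, 30 °C.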

[2] = Restrictive medium S. cerevisiae growth inhibition, OD615, pilot screen of yeast lifespan reduction project, restrictive growth control (AID 706;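 active means growth inhibition above a set limit, 3 SD over mean compound inhibition, in both replicates, cut at about 43% in these data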;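 further: modified DeaD lifespan yeast strain shifted to restrictive glucose medium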); settings: OD615, 48 h, at 10 µM, stronger effect = higher value
Outline: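 Buffer or medium: restrictive glucose medium (CSMM-D); test system: modified S. cerevisiae; doses: single dose of 10 µM compound final, 0.25% DMSO; schedule: 48 h compound exposure at 30 °C; detection: absorbance (optical density) measured at 615 nm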

[3] = viability gain of MRP-1-high H69AR cells under doxorubicin, pilot screen, MRP-1 activator project, CellTiter-Glo, duplicate (AID 807;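 active means viability increase at or above a cutoff of the median across tested compounds plus 3 SD, cut at about 8.5% in these data, passing the limit was not always enough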;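 further: compound pretreatment 18-22 h then 72 h combined with doxorubicin; 0% = doxorubicin alone and 100% = vehicle without doxorubicin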); settings: H69AR viability with doxorubicin, CellTiter-Glo luminescence; at 10 µM; stronger effect = higher value
[4] = growth suppression of beta-catenin knockout HCT116, pilot screen, human colon tumor cells (AID 823); settings: CellTiter-Glo, 60 h, at 10 µM, stronger effect = lower value;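 further: 0% = wells killed by 20 µM Hyamine and 100% = untreated DMSO cell wells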
[5] = growth suppression of PTEN-deleted HCT116, pilot screen, cell-based, HCT116 clonal line, CellTiter-Glo (AID 824;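 active means viability at or below 27.92% in each of two runs, the all-compound median minus 4 SD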;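 further: 0% = 20 µM Hyamine control and 100% = vehicle cell control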); settings: 60 h, at 10 µM, stronger effect = lower value
[6] = inhibitors of the yeast RAM network, pilot screen, dse1pr::URA3 reporter, 5-FOA selection (AID 869;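 active means inhibition over a set limit, the all-compound mean plus 3 SD, in both replicate runs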;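 further: 0% = DMSO wells with no growth and 100% = 10 µM 1-NA-PP1 with full growth; RAM network block rescues cells from 5-FOA so hits raise OD615 growth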); settings: S. cerevisiae dse1pr::URA3 5-FOA growth, OD615, 2 d; at 10 µM; stronger effect = higher value; strain carries analog-sensitive mutant Cbk1 kinase
[7] = RAM signaling pathway blockade in yeast – S. cerevisiae, Pdr1DBD-CYC8 efflux-inhibited sensitized strain, primary screen (AID 1298;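 active means RAM network inhibition above 8.4% in each of two replicates, 3 SD over the compound average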;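 further: 0% = DMSO untreated cells without growth and 100% = 10 µM 1-NA-PP1 full growth; higher means more yeast growth rescued from 5-FOA killing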); settings: S. cerevisiae cbk1-as DSE1-URA3 strain, 5-FOA growth OD615, 2 d; at 50 µM; stronger effect = higher value

Cc1ccc(C2CC(c3cccc(C)c3)n3ncnc3N2)cc1 (configuration not stated)
inactive: growth inhibition [1] 3.83% | growth inhibition [2] 15.5% | viability increase [3] -0.97% | viability [4] 85.7% | viability [5] 86.1% | inhibition [6] 0.45% | RAM network inhibition [7] 4.74%

CCOC(=O)N1CCC(NC(=O)c2cc3ccccn3n2)CC1
inactive: growth inhibition [1] 1.83% | growth inhibition [2] 1.79% | viability increase [3] 0.34% | viability [4] 97.5% | viability [5] 101% | inhibition [6] 1.8% | RAM network inhibition [7] 0.26%

CCOC(=O)Nc1ccc2c(c1)N(C(=O)N(C)C)c1ccccc1CC2
inactive: growth inhibition [1] -8.91% | growth inhibition [2] -0.49% | viability increase [3] -1.82% | viability [4] 96.8% | viability [5] 96% | inhibition [6] -0.31% | RAM network inhibition [7] 2.67%

CC1C(=O)CC(c2ccccc2)N(C)C1c1ccccc1 (configuration not stated)
inactive: growth inhibition [1] -16% | growth inhibition [2] -18% | viability increase [3] -4.71% | viability [4] 82.8% | viability [5] 84.1% | inhibition [6] 2.57% | RAM network inhibition [7] 8%

CCCOC(=O)CC1C(=O)NCCN1Cc1ccc(F)cc1 (configuration not stated)
inactive: growth inhibition [1] -12.3% | growth inhibition [2] -6.77% | viability increase [3] -1.04% | viability [4] 104% | viability [5] 98.3% | inhibition [6] 2.83% | RAM network inhibition [7] 1.73%

O=C(O)c1cccc(-n2cnnn2)c1
inactive: growth inhibition [1] 1.37% | growth inhibition [2] 1.52% | viability increase [3] 0.82% | viability [4] 104% | viability [5] 101% | inhibition [6] 1.06% | RAM network inhibition [7] 4.03%

O=C(CSc1nc2c(c(=O)n1-c1ccc(F)cc1)SCC2)NCc1ccco1
inactive: growth inhibition [1] 8.53% | growth inhibition [2] 14.1% | viability increase [3] -2.1% | viability [4] 102% | viability [5] 103% | inhibition [6] 1.21% | RAM network inhibition [7] 7.3%

COc1ccc(C2CC(c3cccc(OC)c3)n3nc(N)nc3N2)cc1 (configuration not stated)
inactive: growth inhibition [1] -5.42% | growth inhibition [2] 9.84% | viability increase [3] 1.37% | viability [4] 100% | viability [5] 92.7% | inhibition [6] 2.04% | RAM network inhibition [7] -1.58%

N#CCn1nnc(-c2ccc3c(c2)OCO3)n1
inactive: growth inhibition [1] -5.24% | growth inhibition [2] 3.03% | viability increase [3] 3.41% | viability [4] 98.5% | viability [5] 103% | inhibition [6] 0.46% | RAM network inhibition [7] 0.16%

O=C(CC1Oc2ccccc2NC1=O)NCCc1ccccc1 (configuration not stated)
inactive: growth inhibition [1] -0.525% | growth inhibition [2] 0.925% | viability increase [3] 0.98% | viability [4] 107% | viability [5] 105% | inhibition [6] 2.94% | RAM network inhibition [7] 9.58%

COc1ccccc1NC(=O)C1=C(C)Nc2nc(-c3cccs3)nn2C1c1cccnc1 (configuration not stated)
inactive: growth inhibition [1] -13.7% | growth inhibition [2] -9.57% | viability increase [3] -5.67% | viability [4] 86.7% | viability [5] 91.4% | inhibition [6] 2.23% | RAM network inhibition [7] 4.86%

Cc1noc(C)c1S(=O)(=O)N(CC(=O)N1CCc2ccccc21)c1ccc(C(C)C)cc1
inactive: growth inhibition [1] -4.56% | growth inhibition [2] -7.38% | viability increase [3] -5.04% | viability [4] 86.7% | viability [5] 82.5% | inhibition [6] 1.3% | RAM network inhibition [7] 5.36%

Cn1c(=NC(=O)c2ccco2)sc2cccc(F)c21
inactive: growth inhibition [1] -12.6% | growth inhibition [2] -1.11% | viability increase [3] -7.04% | viability [4] 80.9% | viability [5] 78.4% | inhibition [6] 2.1% | RAM network inhibition [7] 6.79%

CC1Cc2nc(SCC(=O)OCc3ccccc3)n(C)c(=O)c2S1 (configuration not stated)
inactive: growth inhibition [1] 5.29% | growth inhibition [2] 1.86% | viability increase [3] -3.06% | viability [4] 102% | viability [5] 93.8% | inhibition [6] 0.69% | RAM network inhibition [7] 6.68%

NC(=O)C1CCN(C(=O)c2cnn(-c3ccccc3)c2NC(=O)c2ccco2)CC1
inactive: growth inhibition [1] -2.77% | growth inhibition [2] 1.08% | viability increase [3] -4.39% | viability [4] 99.7% | viability [5] 98.8% | inhibition [6] 1.67% | RAM network inhibition [7] 5.39%

CC(=O)Nc1nnc(SCC(=O)NCCOc2ccccc2)s1
inactive: growth inhibition [1] -0.45% | growth inhibition [2] -7.88% | viability increase [3] -0.85% | viability [4] 98.9% | viability [5] 96.7% | inhibition [6] 0.52% | RAM network inhibition [7] 4.66%

CC(O)c1cccc(NC(=O)CCC(=O)O)c1 (configuration not stated)
inactive: growth inhibition [1] 0.85% | growth inhibition [2] -3.43% | viability increase [3] -2.35% | viability [4] 98.9% | viability [5] 95.4% | inhibition [6] 1.97% | RAM network inhibition [7] -1.13%

CCOC(=O)C1CCCN(C(=O)Cn2nc(Cc3cccnc3)c3ccccc3c2=O)C1 (configuration not stated)
inactive: growth inhibition [1] 3.18% | growth inhibition [2] -7.92% | viability increase [3] 1.09% | viability [4] 99.5% | viability [5] 102% | inhibition [6] 2.21% | RAM network inhibition [7] 2.19%

COc1ccccc1NC1C=CS(=O)(=O)C1 (configuration not stated)
inactive: growth inhibition [1] -1.03% | growth inhibition [2] 0.12% | viability increase [3] -2.42% | viability [4] 99.5% | viability [5] 94.4% | inhibition [6] 0.335% | RAM network inhibition [7] 4.65%

CCN(CC)S(=O)(=O)c1ccc(Cl)c(C(=O)Nc2nnc(C)s2)c1
inactive: growth inhibition [1] -6.93% | growth inhibition [2] 1.45% | viability increase [3] 0.43% | viability [4] 93.1% | viability [5] 95.7% | inhibition [6] -0.08% | RAM network inhibition [7] 4.33%

Cn1c(=O)[nH]c(=O)c2[nH]c(CN3CCN(Cc4ccccc4)CC3)nc21
inactive: growth inhibition [1] -9.19% | growth inhibition [2] -10% | viability increase [3] -0.77% | viability [4] 104% | viability [5] 99.5% | inhibition [6] 0.395% | RAM network inhibition [7] 1.09%

Cc1ccc(OC(=O)CCC(=O)Nc2ccc(S(=O)(=O)Nc3cc(C)on3)cc2)cc1
inactive: growth inhibition [1] -2.27% | growth inhibition [2] 0.38% | viability increase [3] -1.11% | viability [4] 109% | viability [5] 106% | inhibition [6] 0.875% | RAM network inhibition [7] 3.97%

COc1ccc(OC)c(NC(=O)Cn2cnc3c(cnn3-c3ccccc3)c2=O)c1
inactive: growth inhibition [1] 3.69% | growth inhibition [2] 7.43% | viability increase [3] -0.9% | viability [4] 98% | viability [5] 94.2% | inhibition [6] 1.27% | RAM network inhibition [7] 0.95%

CC(=O)Nc1ccc(S(=O)(=O)N2CCN(c3cc(C)ccc3C)CC2)cc1
inactive: growth inhibition [1] -14.3% | growth inhibition [2] -36% | viability increase [3] -0.32% | viability [4] 85.7% | viability [5] 79.3% | inhibition [6] 3.58% | RAM network inhibition [7] 0.1%

C=CCSC1=C(C#N)C(c2ccc(C(C)C)cc2)CC(=O)N1 (configuration not stated)
inactive: growth inhibition [1] -11.6% | growth inhibition [2] 8.41% | viability increase [3] -1.41% | viability [4] 92.2% | viability [5] 96.3% | inhibition [6] 0.04% | RAM network inhibition [7] 5.66%

COc1ccccc1CNC(=O)COC(=O)c1ccc(NC(N)=O)cc1
inactive: growth inhibition [1] -12.7% | growth inhibition [2] -13.7% | viability increase [3] -0.98% | viability [4] 96.5% | viability [5] 97.9% | inhibition [6] 0.56% | RAM network inhibition [7] 5.2%

COc1ccc(CNC(=O)Cn2cc3c(n2)CCCCC3)cc1
inactive: growth inhibition [1] 2.42% | growth inhibition [2] -0.895% | viability increase [3] -2.29% | viability [4] 102% | viability [5] 91.9% | inhibition [6] 0.54% | RAM network inhibition [7] -1.07%

CCSc1nnc(Cc2cc(=O)[nH]c(=O)[nH]2)n1-c1cccc(C)c1
inactive: growth inhibition [1] -8.16% | growth inhibition [2] -4.58% | viability increase [3] -1.79% | viability [4] 105% | viability [5] 94.3% | inhibition [6] 1.77% | RAM network inhibition [7] 0.26%

CCc1cccc(NC(=O)CCS(=O)(=O)c2cccc3nonc23)c1
inactive: growth inhibition [1] 0.64% | growth inhibition [2] -9.32% | viability increase [3] -1.95% | viability [4] 93.8% | viability [5] 95.3% | inhibition [6] 0.47% | RAM network inhibition [7] 2.79%

C=CCn1c(SCCOC)nc2c1c(=O)[nH]c(=O)n2C
inactive: growth inhibition [1] 2.12% | growth inhibition [2] 0.43% | viability increase [3] -2.47% | viability [4] 99% | viability [5] 95% | inhibition [6] 0.665% | RAM network inhibition [7] -0.26%

O=C(CN1CCN(Cc2ccc(F)cc2)C1=O)NCc1cccs1
inactive: growth inhibition [1] -6.23% | growth inhibition [2] -1.7% | viability increase [3] 1.33% | viability [4] 99.5% | viability [5] 94.1% | inhibition [6] 0.97% | RAM network inhibition [7] 2.12%

COc1cccc(NC(=O)Cn2cc3c(n2)CCCCC3)c1
inactive: growth inhibition [1] -10% | growth inhibition [2] -7.44% | viability increase [3] 0.07% | viability [4] 98.2% | viability [5] 92% | inhibition [6] 1.66% | RAM network inhibition [7] 6.31%

CCC(=O)N1c2ccccc2NC2=C(C(=O)CC(c3ccco3)C2)C1c1ccco1 (configuration not stated)
inactive: growth inhibition [1] -7.69% | growth inhibition [2] 7.1% | viability increase [3] -1.65% | viability [4] 92.4% | viability [5] 92.4% | inhibition [6] 0.915% | RAM network inhibition [7] -0.58%

O=C(Nc1nc2ccc(Cl)cc2s1)c1ccc(Br)o1
inactive: growth inhibition [1] -6.29% | growth inhibition [2] -6.11% | viability increase [3] -2.25% | viability [4] 82.3% | viability [5] 82.7% | inhibition [6] 2.08% | RAM network inhibition [7] 5.17%

O=C1C(Cl)=C(N2CCCCCC2)C(=O)N1c1ccccc1
inactive: growth inhibition [1] -12.4% | growth inhibition [2] -16.4% | viability increase [3] -0.88% | viability [4] 91.3% | viability [5] 93.2% | inhibition [6] 0.8% | RAM network inhibition [7] 3.09%

CC1CCN(C(C(=O)Nc2ccc3c(c2)OCO3)c2ccccc2)CC1 (configuration not stated)
inactive: growth inhibition [1] 3.37% | growth inhibition [2] 10.4% | viability increase [3] -2.94% | viability [4] 83.8% | viability [5] 78.7% | inhibition [6] 2.49% | RAM network inhibition [7] 4.49%
